This note sets out measurements from ChEMBL document CHEMBL1132220 (J Med Chem, 1999).

Molecules are shown by their SMILES. Bridge positions count the residues as written; N and C are the ends. Square brackets hold non-standard residues; d marks the D form. Peptide text beside a SMILES is read from it. Phe(4-F) = N[C@@H](Cc1ccc(F)cc1)C(=O)O; 2Nal = N[C@@H](Cc1ccc2ccccc2c1)C(=O)O; 3Pal = N[C@@H](Cc1cccnc1)C(=O)O; Tle = CC(C)(C)[C@H](N)C(=O)O

Assay [1] addresses Somatostatin receptor type 5 (Homo sapiens, UniProt P35346). The assay can be described thus: The compound was tested for binding affinity against human Somatostatin receptor type 5. Summed up:
(§1)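 Membranes from CHO-K1 cells transfected with the cloned human receptor. Terminated by filtration on PEI-soaked GF/C filters. Nonspecific binding defined with 1.0 μM SRIF. Mean ± SEM; single values are from one experiment.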

Assay [2] deals with Somatostatin receptor type 3 (Homo sapiens, UniProt P32745). Kind of assay: The compound was tested for binding affinity against human Somatostatin receptor type 3. Summed up: (§2)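 CHO-K1 cells stably transfected (calcium phosphate) with cloned human sst3 or sst4. Membranes made in ice-cold 50 mM Tris-HCl, resuspended in 10 mM Tris-HCl, then incubated 30 min at 37 °C with 0.05 nM [125I]Tyr11-SRIF in HEPES pH 7.4 with BSA, MgCl2 and protease inhibitors. Filtered on GF/C; nonspecific binding with 1.0 µM SRIF. Mean ± SEM, or one experiment.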

Assay [3] concerns the target Somatostatin receptor type 2 (Homo sapiens, UniProt P30874). Kind of assay: The compound was tested for binding affinity against human Somatostatin receptor type 2. An outline of the steps: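 Membranes from CHO-K1 cells transfected with the cloned human sst2. Incubated 30 min at 37 °C with 0.05 nM [125I]MK-678 in HEPES pH 7.4 with BSA, MgCl2, Trasylol, bacitracin and PMSF. Filtration on PEI-soaked GF/C filters. Nonspecific binding defined with 1.0 μM SRIF. Mean ± SEM; single values are from one experiment.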

In assay [4] the target is Somatostatin receptor type 1 (Homo sapiens, UniProt P30872). The assay can be described thus: The compound was tested for binding affinity against human Somatostatin receptor type 1. An outline of the steps: as §1
The target of assay [5] is Somatostatin receptor type 4 (Homo sapiens, UniProt P31391). The assay can be described thus: The compound was tested for binding affinity against human Somatostatin receptor type 4. An outline of the steps: as §2
Somatostatin receptor type 4, sequence (P31391 whole entry): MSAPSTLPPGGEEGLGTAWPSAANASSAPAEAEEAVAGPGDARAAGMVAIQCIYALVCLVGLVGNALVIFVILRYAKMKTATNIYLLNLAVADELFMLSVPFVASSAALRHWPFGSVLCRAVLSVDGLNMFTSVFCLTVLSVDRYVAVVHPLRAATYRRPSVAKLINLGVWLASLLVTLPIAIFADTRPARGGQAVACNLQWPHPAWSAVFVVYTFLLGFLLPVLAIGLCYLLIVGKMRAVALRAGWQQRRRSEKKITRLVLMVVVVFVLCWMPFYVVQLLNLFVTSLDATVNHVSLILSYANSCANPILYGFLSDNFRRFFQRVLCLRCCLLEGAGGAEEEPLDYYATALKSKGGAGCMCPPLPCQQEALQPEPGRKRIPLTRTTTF

Somatostatin receptor type 3, sequence (P32745 whole entry): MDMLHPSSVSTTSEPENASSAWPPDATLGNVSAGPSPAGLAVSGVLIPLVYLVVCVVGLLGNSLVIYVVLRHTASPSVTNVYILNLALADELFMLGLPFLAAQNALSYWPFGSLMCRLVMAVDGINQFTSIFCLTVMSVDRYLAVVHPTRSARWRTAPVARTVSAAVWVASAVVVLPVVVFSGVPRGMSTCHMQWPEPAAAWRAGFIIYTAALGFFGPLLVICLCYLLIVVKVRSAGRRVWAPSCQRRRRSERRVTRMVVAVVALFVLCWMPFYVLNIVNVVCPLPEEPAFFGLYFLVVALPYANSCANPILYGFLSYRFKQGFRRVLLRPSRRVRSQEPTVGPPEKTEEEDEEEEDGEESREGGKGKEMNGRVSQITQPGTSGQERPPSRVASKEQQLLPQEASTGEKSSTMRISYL
Somatostatin receptor type 2, sequence (P30874 whole entry): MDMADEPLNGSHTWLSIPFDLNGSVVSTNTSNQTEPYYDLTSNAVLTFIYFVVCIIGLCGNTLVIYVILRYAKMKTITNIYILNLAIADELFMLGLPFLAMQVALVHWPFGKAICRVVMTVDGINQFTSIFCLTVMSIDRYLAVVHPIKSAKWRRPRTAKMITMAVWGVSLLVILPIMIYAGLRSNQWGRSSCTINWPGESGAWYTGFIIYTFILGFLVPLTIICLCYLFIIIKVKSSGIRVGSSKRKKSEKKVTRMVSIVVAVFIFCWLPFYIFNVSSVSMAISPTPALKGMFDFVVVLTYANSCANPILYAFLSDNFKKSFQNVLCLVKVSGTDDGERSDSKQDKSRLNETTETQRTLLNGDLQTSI
Somatostatin receptor type 1, sequence (P30872 whole entry): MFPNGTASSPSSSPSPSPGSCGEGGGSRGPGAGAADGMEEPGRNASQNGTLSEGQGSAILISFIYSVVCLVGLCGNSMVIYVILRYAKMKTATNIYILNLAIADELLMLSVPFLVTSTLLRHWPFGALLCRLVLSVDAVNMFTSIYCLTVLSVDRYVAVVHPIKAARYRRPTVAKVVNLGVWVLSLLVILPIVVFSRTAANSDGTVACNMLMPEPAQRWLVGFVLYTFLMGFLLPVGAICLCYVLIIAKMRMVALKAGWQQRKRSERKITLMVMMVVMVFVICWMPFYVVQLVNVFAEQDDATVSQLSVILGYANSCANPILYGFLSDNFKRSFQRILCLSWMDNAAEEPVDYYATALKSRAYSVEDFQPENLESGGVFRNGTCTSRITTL
Somatostatin receptor type 5, sequence (P35346 whole entry): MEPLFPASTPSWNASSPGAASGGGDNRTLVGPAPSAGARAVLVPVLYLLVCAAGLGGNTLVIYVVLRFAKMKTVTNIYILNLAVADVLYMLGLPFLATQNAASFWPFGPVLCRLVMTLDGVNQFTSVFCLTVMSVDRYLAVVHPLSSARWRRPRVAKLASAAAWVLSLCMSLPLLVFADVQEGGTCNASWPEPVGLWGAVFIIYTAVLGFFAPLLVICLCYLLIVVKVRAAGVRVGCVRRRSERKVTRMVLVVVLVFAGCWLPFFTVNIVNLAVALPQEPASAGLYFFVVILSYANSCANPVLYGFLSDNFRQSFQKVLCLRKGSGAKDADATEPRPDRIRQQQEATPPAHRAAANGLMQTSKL

One may read the Ki as a measure of affinity in units of concentration, obtained from inhibition or displacement. Read a high Ki as weaker binding. Regarding `CC(C)[C@@H]1NC(=O)[C@H](CCCCN)NC(=O)[C@@H](Cc2c[nH]c3ccccc23)NC(=O)[C@@H](Cc2ccccn2)NC(=O)[C@H](NC(=O)[C@@H](N)Cc2c(F)c(F)c(F)c(F)c2F)CSSC[C@@H](C(=O)N[C@@H](Cc2c(F)c(F)c(F)c(F)c2F)C(N)=O)NC1=O`, the Ki in assay [1] is 1380 nM; in assay [2] it was 93 nM; in assay [3], 692 nM; in assay [4] it was 34 nM.
Consider `CC(C)(C)[C@@H]1NC(=O)[C@H](CCCCN)NC(=O)[C@@H](Cc2c[nH]c3ccccc23)NC(=O)[C@H](Cc2cccnc2)NC(=O)[C@H](NC(=O)[C@@H](N)Cc2ccc(F)cc2)CSSC[C@@H](C(=O)N[C@@H](Cc2ccc3ccccc3c2)C(N)=O)NC1=O` (H-[Phe(4-F)][dC][3Pal][dW]K[Tle]C[2Nal]-NH2; disulfide 2-7), for which the inhibition constant (Ki) in assay [1] was 535 nM; in assay [2], 231 nM; in assay [5], greater than 1000 nM; in assay [3] it was 26 nM; in assay [4] it was greater than 1000 nM.
With `C[C@@H]1NC(=O)[C@H](CCCCN)NC(=O)[C@@H](Cc2c[nH]c3ccccc23)NC(=O)[C@H](Cc2cccnc2)NC(=O)[C@H](NC(=O)[C@@H](N)Cc2ccc3ccccc3c2)CSSC[C@@H](C(=O)N[C@@H](Cc2ccc3ccccc3c2)C(N)=O)NC1=O`, the inhibition constant (Ki) in assay [1] is 1860 nM; in assay [2], 379 nM; in assay [5], greater than 1000 nM; in assay [3] it was 203 nM; in assay [4], 1200 nM.
On the same counts, the results for `CC(C)[C@@H]1NC(=O)[C@H](CCCCN)NC(=O)[C@@H](Cc2c[nH]c3ccccc23)NC(=O)[C@H](Cc2cccnc2)NC(=O)[C@H](NC(=O)[C@@H](N)Cc2ccc(Cl)cc2)CSSC[C@@H](C(=O)N[C@@H](Cc2ccc(Cl)cc2)C(N)=O)NC1=O` are 139 nM, 51 nM, 301 nM, 32 nM and greater than 1000 nM.
With `CC(C)[C@@H]1NC(=O)[C@H](CCCCN)NC(=O)[C@@H](Cc2c[nH]c3ccccc23)NC(=O)[C@H](Cc2cccnc2)NC(=O)[C@H](NC(=O)[C@@H](N)Cc2ccc3ccccc3c2)CSSC[C@@H](C(=O)N[C@@H](Cc2ccc3ccccc3c2)C(N)=O)NC1=O`, the Ki in assay [1] is 524 nM; in assay [2], 171 nM; in assay [5], greater than 1000 nM; in assay [3] it was 81 nM; in assay [4], 348 nM.
As for `CC[C@H](C)[C@@H]1NC(=O)[C@H](CCCCN)NC(=O)[C@@H](Cc2c[nH]c3ccccc23)NC(=O)[C@H](Cc2ccc(O)cc2)NC(=O)[C@H](NC(=O)[C@@H](N)Cc2ccc(-c3ccccc3)cc2)CSSC[C@@H](C(=O)N[C@@H](Cc2ccc(-c3ccccc3)cc2)C(N)=O)NC1=O`, the Ki in assay [1] was 689 nM; in assay [2], 1350 nM; in assay [5], greater than 1000 nM; in assay [3] it was 2230 nM; in assay [4], greater than 1000 nM.
Take `C[C@@H](O)[C@@H]1NC(=O)[C@H](CCCCN)NC(=O)[C@@H](Cc2c[nH]c3ccccc23)NC(=O)[C@H](Cc2ccccn2)NC(=O)C(NC(=O)[C@@H](N)Cc2ccc(Cl)cc2)CSSCC(C(=O)N[C@@H](Cc2ccc3ccccc3c2)C(N)=O)NC1=O` (stereo in doubt): the Ki in assay [1] stood at 204 nM; in assay [2] it was 108 nM; in assay [3], 233 nM; in assay [4], 1690 nM.
On to `CC(C)(C)C[C@@H]1NC(=O)[C@H](CCCCN)NC(=O)[C@@H](Cc2c[nH]c3ccccc23)NC(=O)[C@H](Cc2cccnc2)NC(=O)C(NC(=O)[C@@H](N)Cc2ccc(Cl)cc2)CSSCC(C(=O)N[C@@H](Cc2ccc3ccccc3c2)C(N)=O)NC1=O` (stereo in doubt), for which the Ki in assay [1] worked out at 110 nM; in assay [2], 175 nM; in assay [3], 166 nM; in assay [4], 238 nM.
Turning to `CC(C)[C@@H]1NC(=O)[C@H](CCCCN)NC(=O)[C@@H](Cc2c[nH]c3ccccc23)NC(=O)[C@H](Cc2cccnc2)NC(=O)[C@H](NC(=O)[C@@H](N)Cc2ccc(Cl)cc2)CSSC[C@@H](C(=O)N[C@@H](Cc2ccc3ccccc3c2)C(N)=O)NC1=O`, the Ki was 240 nM in assay [1]; 85 nM in assay [2]; 1590 nM in assay [5]; 25 nM in assay [3]; greater than 1000 nM in assay [4].
Turning to `CC(C)(C)[C@@H]1NC(=O)[C@H](CCCCN)NC(=O)[C@@H](Cc2c[nH]c3ccccc23)NC(=O)[C@H](Cc2cccnc2)NC(=O)[C@H](NC(=O)[C@@H](N)Cc2c[nH]c3ccccc23)CSSC[C@@H](C(=O)N[C@@H](Cc2ccc3ccccc3c2)C(N)=O)NC1=O` (H-W[dC][3Pal][dW]K[Tle]C[2Nal]-NH2; disulfide 2-7), the inhibitory constant (Ki) in assay [1] is 2250 nM; in assay [2], 210 nM; in assay [5] it was greater than 1000 nM; in assay [3] it was 84 nM; in assay [4], greater than 1000 nM.
In the case of `CC(C)[C@H]1NC(=O)[C@H](CCCCN)NC(=O)[C@@H](Cc2c[nH]c3ccccc23)NC(=O)[C@H](Cc2c[nH]cn2)NC(=O)C(NC(=O)[C@@H](N)Cc2ccc(F)cc2)CSSCC(C(=O)N[C@@H](Cc2ccc(F)cc2)C(N)=O)NC1=O` (stereo in doubt), the Ki was 173 nM in assay [1]; 269 nM in assay [2]; 847 nM in assay [5]; 31 nM in assay [3]; 1950 nM in assay [4].
As to `C[C@@H](O)[C@@H]1NC(=O)[C@H](CCCCN)NC(=O)[C@@H](Cc2c[nH]c3ccccc23)NC(=O)[C@@H](Cc2ccccn2)NC(=O)C(NC(=O)[C@@H](N)Cc2ccc(Cl)cc2)CSSCC(C(=O)N[C@@H](Cc2ccc3ccccc3c2)C(N)=O)NC1=O` (stereo in doubt), the Ki in assay [1] was 70 nM; in assay [2] it was 53 nM; in assay [5], greater than 1000 nM; in assay [3] it was 14 nM; in assay [4], 1030 nM.
For `CC(C)[C@@H]1NC(=O)[C@H](CCCCN)NC(=O)[C@@H](Cc2c[nH]c3ccccc23)NC(=O)[C@H](Cc2cccnc2)NC(=O)[C@H](NC(=O)[C@@H](N)Cc2c(F)c(F)c(F)c(F)c2F)CSSC[C@@H](C(=O)N[C@@H](Cc2c(F)c(F)c(F)c(F)c2F)C(N)=O)NC1=O`, the inhibitory constant (Ki) worked out at 960 nM in assay [1]; 111 nM in assay [2]; 176 nM in assay [5]; 633 nM in assay [3]; 525 nM in assay [4].
Take `CC(C)C[C@@H]1NC(=O)[C@H](CCCCN)NC(=O)[C@@H](Cc2c[nH]c3ccccc23)NC(=O)[C@H](Cc2cccnc2)NC(=O)[C@H](NC(=O)[C@@H](N)Cc2ccc3ccccc3c2)CSSC[C@@H](C(=O)N[C@@H](Cc2ccc3ccccc3c2)C(N)=O)NC1=O`: the Ki was 968 nM in assay [1]; 243 nM in assay [2]; 728 nM in assay [5]; 543 nM in assay [3]; 415 nM in assay [4].
Turning to `CC(C)[C@@H]1NC(=O)[C@H](CCCCN)NC(=O)[C@@H](Cc2c[nH]c3ccccc23)NC(=O)[C@H](Cc2cccnc2)NC(=O)[C@H](NC(=O)[C@@H](N)Cc2ccc3ccccc3c2)CSSC[C@@H](C(=O)N[C@@H](Cc2ccc(F)cc2)C(N)=O)NC1=O`, the inhibition constant (Ki) in assay [1] was 376 nM; in assay [2], 166 nM; in assay [5] it was greater than 1000 nM; in assay [3] it was 69 nM; in assay [4] it was 1060 nM.
On the same counts, the results for `NCCCC[C@@H]1NC(=O)[C@@H](Cc2c[nH]c3ccccc23)NC(=O)[C@H](Cc2cccnc2)NC(=O)[C@H](NC(=O)[C@@H](N)Cc2ccc3ccccc3c2)CSSC[C@@H](C(=O)N[C@@H](Cc2ccc3ccccc3c2)C(N)=O)NC(=O)CNC1=O` are 382 nM, 192 nM, 1570 nM, 163 nM and 413 nM.
`CC(C)[C@@H]1NC(=O)[C@H](CCCCN)NC(=O)[C@@H](Cc2c[nH]c3ccccc23)NC(=O)[C@H](Cc2ccccn2)NC(=O)[C@H](NC(=O)[C@@H](N)Cc2c(F)c(F)c(F)c(F)c2F)CSSC[C@@H](C(=O)N[C@@H](Cc2c(F)c(F)c(F)c(F)c2F)C(N)=O)NC1=O`: the Ki in assay [1] is 918 nM; in assay [2], 170 nM; in assay [3] it was greater than 1000 nM; in assay [4], 568 nM.
In the case of `C[C@@H](O)[C@@H]1NC(=O)[C@H](CCCCN)NC(=O)[C@@H](Cc2c[nH]c3ccccc23)NC(=O)[C@H](Cc2ccccc2)NC(=O)[C@H](NC(=O)[C@@H](N)Cc2ccc(Cl)cc2)CSSC[C@@H](C(=O)N[C@@H](Cc2ccc3ccccc3c2)C(N)=O)NC1=O`, the Ki in assay [2] is 290 nM; in assay [5], greater than 1000 nM; in assay [3], 51 nM; in assay [4], 443 nM.
Regarding `CC(C)(C)[C@@H]1NC(=O)[C@H](CCCCN)NC(=O)[C@@H](Cc2c[nH]c3ccccc23)NC(=O)[C@H](Cc2cccnc2)NC(=O)[C@H](NC(=O)[C@@H](N)Cc2ccc(Cl)cc2)CSSC[C@@H](C(=O)N[C@@H](Cc2ccc(Cl)cc2)C(N)=O)NC1=O`, the Ki in assay [2] was 58 nM; in assay [5] it was 1640 nM; in assay [3], 19 nM; in assay [4] it was greater than 1000 nM.
Consider `C[C@@H](O)[C@@H]1NC(=O)[C@H](CCCCN)NC(=O)[C@@H](Cc2c[nH]c3ccccc23)NC(=O)[C@@H](Cc2cccnc2)NC(=O)C(NC(=O)[C@@H](N)Cc2ccc(Cl)cc2)CSSCC(C(=O)N[C@@H](Cc2ccc3ccccc3c2)C(N)=O)NC1=O` (stereo in doubt), for which the Ki in assay [5] was greater than 1000 nM.
